Compound activity: PubChem BioAssay, several laboratories
Hits are enriched below; roughly 2.7% of the tested compounds scored in any of these assays.
bovine MsrA act: bovine MsrA enzyme activators, primary screen, biochemical, absorbance, HTS | Methionine sulfoxide reductase A (Bos taurus) | purified bovine MsrA, absorbance read-out | activation, % at 10.6 µM | hit rate 0.3% among 360,000 | AID 602163, 2012; in the data active = activation above about 7.5%
NR1D1 modulator: modulators of Rev-erb alpha DNA binding, primary screen, biochemical, FITC-DNA, fluorescence polarization, uHTS; Nuclear receptor subfamily 1 group D member 1 (Homo sapiens), P20393; Rev-erbα–FITC-DNA binding, 90 min; activity, % at 10 µM; hit rate 0.79% among 370,000; AID 1259318, 2017;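 active = activity above about 14%, limit read from the data; passing the limit was not always enough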
ASAP1 GAP inh: inhibitors of human ASAP1 ArfGAP activity, primary screen, biochemical, fluorescence polarization; Arf-GAP with SH3 domain, ANK repeat and PH domain-containing protein 1 (Homo sapiens), …; ASAP1-stimulated ARF1 GTP hydrolysis, GDP FP detection; inhibition, % at 16.5 µM; hit rate 0.19% among 360,000; AID 624377, 2012; in the data active = inhibition above about 25%
ARFGAP1 inh: inhibitors of rat ARFGAP1 GAP activity, primary screen, biochemical, fluorescence polarization, GDP tracer | Arfgap1-stimulated ARF1 GTP hydrolysis, GDP FP detection | inhibition, % at 16.5 µM | hit rate 0.26% among 360,000;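 active = inhibition above a per-plate limit, mean inhibition of low control wells plus 3 SD, cut at about 25% in these data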
Target sequence (Q62848 1-136 limits assumed): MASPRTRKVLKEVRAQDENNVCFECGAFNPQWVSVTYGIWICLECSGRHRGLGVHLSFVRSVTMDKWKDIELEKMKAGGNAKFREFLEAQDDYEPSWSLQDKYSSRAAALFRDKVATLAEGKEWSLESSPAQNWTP
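Material: rat Arfgap1 catalytic domain, aa 1-136; also added: human ARF1(Δ1-17)-GTP substrate; compound dosing: one concentration, 16.5 µM, DMSO 1.26%; incubation: GTP hydrolysis reaction 2 h at 25 °C; measured by: Tracer-displacement fluorescence polarization with EDTA stop, 620/688 nm; evaluation: % inhibition from polarization; repeats: one replicate per compound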
sPLA2-III inh: human group III sPLA2 inhibitors, primary screen, biochemical, QFRET, BODIPY PC-A2 liposome substrate. inhibition, % at 12.2 µM. QFRET BODIPY PC-A2 liposome hydrolysis, fluorescence. hit rate 0.56% among 370,000;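 active = inhibition above mean plus 3 SD of compounds lying within the high and low control bounds, cut at about 19% in these data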
MsrA inh: bovine MsrA enzyme inhibitors, primary screen, biochemical, absorbance, HTS. hit rate 0.75% among 360,000. inhibition, % at 15.5 µM. Methionine sulfoxide reductase A (Bos taurus). purified bovine MsrA, absorbance read-out. AID 651718, 2012; in the data active = inhibition above about 4.5%
Rev-erbA confirm: modulators of Rev-erb alpha DNA binding, confirmation, biochemical, FITC-DNA, fluorescence polarization, single point; shares compounds with NR1D1 modulator; 90 min; activation, % at 25 µM; hit rate 61% among 3,000; AID 1259319, 2017;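 active = activation at or above a set limit, or at least 3 SD above the negative control mean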
RORg counter: modulation of RORgamma DNA binding, dose response, counter-screen for Rev-erb alpha modulator project, biochemical, fluorescence polarization, FITC-DNA; shares compounds with NR1D1 modulator; purified RORgamma protein-FITC-DNA binding; IC50, µM; hit rate 8% among 910;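 active = Compounds whose fitted half-maximal concentration for disrupting protein-DNA binding is below 10 micromolar; the record names Rev-erb in its text, so the target is in doubt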
A number is an active result; 0 = inactive; - = no result given.

SMILES	bovine MsrA act	NR1D1 modulator	ASAP1 GAP inh	ARFGAP1 inh	sPLA2-III inh	MsrA inh	Rev-erbA confirm	others
CN(CCCOC(=O)c1cc2ccccc2o1)C1CN(Cc2cn(Cc3ccc([N+](=O)[O-])cc3)nn2)S(=O)(=O)C1 (stereo not drawn)	-	0	-	-	0	-	-
Cc1ccc(C(=O)N(CC(=O)Nc2sc(C)c(C)c2C(N)=O)C2CCCC2)cc1	0	0	0	0	0	0	-
O=[N+]([O-])c1ccc(-c2nc(Nc3cccc(O)c3)c3ccccc3n2)cc1	0	28	0	0	0	0	0
Clc1ccc(-c2ccn[nH]2)cc1	0	0	0	0	0	0	-
Cc1ccc(C(=O)OC(C)C(=O)Nc2ccc(S(N)(=O)=O)cc2)cc1S(=O)(=O)N1CCOCC1 (stereo not drawn)	0	0	0	0	0	0	-
COC(=O)c1cc(C(c2ccccc2O)C2CCCO2)n2cccc(C(C)(C)C)c12 (stereo not drawn)	-	0	-	-	0	-	-
CCOC(=O)c1cc(-c2ccccc2)sc1NC(=O)CN1C(=O)c2ccccc2C1=O	0	33	0	0	0	0	0
N#Cc1c(N)nc(SCC(=O)NC2CCCCC2)c(C#N)c1-c1ccc(Cl)cc1	0	24	0	0	0	0	25
CC1(C)Cc2c(C#N)c(N)n(-c3ccccc3)c(=S)c2CO1	0	0	0	0	0	0	-
COc1cccc(Nc2nc(-c3ccccc3O)nc3ccccc23)c1	0	155	0	0	0	0	96	RORg counter=0
COc1ccc(OC)c(/C=N/N=C(\N)c2nonc2N)c1	0	0	0	0	0	0	-
COC(=O)C1CN(Cc2ccc(F)cc2)CCS(=O)(=O)N1Cc1cn(Cc2ccccc2)nn1 (stereo not drawn)	-	0	-	-	0	-	-
Cc1ccc2nc(-c3ccc(F)cc3)c(Cc3ccccc3C(F)(F)F)n2c1	0	17	0	0	0	0	0
Cc1cccc(C)c1NC(=O)C(c1cc2ccccc2o1)N1CCN(C)CC1 (stereo not drawn)	-	0	0	0	0	0	-
COc1ccc2[nH]c3c(c2c1)CCN[C@]31C(=O)N(C)c2ccc(Br)cc21	-	0	-	-	0	-	-
COc1ccccc1-c1nnc(Nc2nc3c(OC)cccc3s2)o1	0	47	0	0	0	0	78
Cc1ccc2c(c1C)NC(=O)CC(c1ccccc1O)=N2	0	204	0	0	0	0	140	RORg counter=0
CCOc1ncccc1C(=O)Nc1ccc(Cl)c(S(=O)(=O)N2CCCC2)c1	0	33	0	0	0	0	19
COC(=O)c1cc(Cl)c(NC(=O)c2cc3ccccc3o2)cc1OC	0	28	0	0	0	0	0
CNc1cncc(-c2cccc(C(C)=O)c2)n1	0	0	0	0	0	0	-
CC(C)(C)NCC(O)COc1cccc2c1CCCC2=O (stereo not drawn)	-	0	-	-	-	-	-
O=C1c2cccc3cccc(c23)C(=O)N1OS(=O)(=O)c1ccccc1	0	59	0	0	0	0	0
Cc1ccc(Cn2cc(CN(C(C)(C)C)S(=O)(=O)c3ccc(F)cc3Br)nn2)cc1	-	0	-	-	0	-	-
O=C(Nc1ccccc1F)c1cccc(C(=O)Nc2ccccc2F)c1	0	41	0	0	0	0	0
N#Cc1ccc(-c2cccnc2)nc1SCC(=O)c1ccccc1	0	23	0	0	0	0	30
